From ChEMBL document CHEMBL4825764, “Flavonoid Monomers as Potent, Nontoxic, and Selective Modulators of the Breast Cancer Resistance Protein (ABCG2)” (J Med Chem, 2021)

Tests used:
Assay type in all cases: cell-based; call rule not given here
BCRP (ABCG2) = target: T1, BCRP (ABCG2) (Homo sapiens, UniProt Q9UNQ0); experiment: Inhibition of BCRP (unknown origin) expressed in HEK293/R2 cells assessed as conformational change by measuring increase in 5D3 shift at 1 uM preincubated for 15 mins followed by FITC mouse antihuman BCRP antibody addition measured after 30 mins by flow cytometry analysis; details: HEK293/R2 cells expressing BCRP, time 45 min
T1 sequence (Q9UNQ0 whole entry): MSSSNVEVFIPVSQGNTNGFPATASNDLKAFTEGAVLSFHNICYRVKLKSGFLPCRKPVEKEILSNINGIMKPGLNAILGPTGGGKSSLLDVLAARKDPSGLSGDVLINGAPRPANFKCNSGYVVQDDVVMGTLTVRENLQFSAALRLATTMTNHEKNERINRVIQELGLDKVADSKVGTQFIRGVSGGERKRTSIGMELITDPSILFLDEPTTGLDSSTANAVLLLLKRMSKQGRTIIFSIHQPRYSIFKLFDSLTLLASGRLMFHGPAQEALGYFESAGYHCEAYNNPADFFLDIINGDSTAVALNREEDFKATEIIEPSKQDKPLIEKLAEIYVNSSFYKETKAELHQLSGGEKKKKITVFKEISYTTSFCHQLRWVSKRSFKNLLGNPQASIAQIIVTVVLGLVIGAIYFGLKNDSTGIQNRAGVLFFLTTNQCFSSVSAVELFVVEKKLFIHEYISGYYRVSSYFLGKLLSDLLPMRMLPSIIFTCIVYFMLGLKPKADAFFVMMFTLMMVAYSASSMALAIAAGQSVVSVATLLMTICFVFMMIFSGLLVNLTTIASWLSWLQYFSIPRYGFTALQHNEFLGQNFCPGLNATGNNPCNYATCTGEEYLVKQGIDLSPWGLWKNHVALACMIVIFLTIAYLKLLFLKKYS
Method in brief: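 5 × 10^5 HEK293/R2 cells in FACS buffer were shaken 15 min at 37 °C with 1 μM compound. FITC 5D3 anti-BCRP was then added for 30 min at 37 °C and fluorescence read by flow cytometry on FL1. Compound-only background was subtracted and the untreated DMSO shift removed. Result is % of the 1 μM Ko143-induced shift.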

Homo sapiens = species on record: Homo sapiens; experiment: Selectivity index, ratio of EC50 for inhibition of MRP1 (unknown origin) expressed in 2008/MRP1 cells assessed as reversal of mitoxantrone resistance to EC50 for inhibition of BCRP (unknown origin) expressed in HEK293/R2 cells assessed as reversal of mitoxantrone resistance
Method in brief: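 Selectivity index is the EC50 in 2008/MRP1 or LCC6MDR divided by the EC50 in HEK293/R2. All three lines were measured by 5-day mitoxantrone co-incubation with modulator, with MTS/PMS read-out at 490 nm.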

[1] = target: T2, Broad substrate specificity ATP-binding cassette transporter ABCG2 (Homo sapiens, UniProt Q9UNQ0); experiment: Inhibition of BCRP (unknown origin) expressed in human HEK293/R2 cells assessed as increase in intracellular mitoxantrone accumulation by measuring fold change at 1 uM after 2 hrs in presence of mitoxantrone by flow cytometry analysis relative to control; details: hek293/r2, 2 h
T2 sequence (Q9UNQ0 whole entry): T1 sequence (Q9UNQ0 whole entry)
Method in brief: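 5 × 10^5 HEK293/pcDNA3.1 or HEK293/R2 cells in 1 mL were incubated 2 hr at 37 °C with 50 μM topotecan or 5 μM mitoxantrone plus 1 or 2 μM modulator, with DMSO as the vehicle control. Cells were washed in cold PBS and resuspended in FACS buffer. Flow cytometry read FL1 (topotecan) or FL4 (mitoxantrone) over 50,000 events, normalized to wild-type cells.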

[2] = target: T2, Broad substrate specificity ATP-binding cassette transporter ABCG2; experiment: Inhibition of BCRP (unknown origin) expressed in wild-type HEK293 cells mediated mitoxantrone efflux assessed as intracellular mitoxantrone level at 2 uM preincubated with mitoxantrone for 1 hr followed by compound addition and measured upto 150 mins by flow cytometry analysis; details: hek293, 2.5 h
Method in brief: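 Cells were preloaded with 5 μM mitoxantrone for 1 hr at 37 °C, washed, then kept in drug-free medium with or without 2 μM modulator. Cells were harvested at 0, 30, 60, 90, 120 and 150 min and intracellular mitoxantrone read by flow cytometry (FL4). Level is expressed as % of the 0-min value.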

L929 = experiment: Cytotoxicity against mouse L929 cells assessed as reduction in cell viability

inhibition at 0.5 h, 1 µM (BCRP (ABCG2)): 100%
SMILES: COC(=O)c1cccc(COc2c(-c3ccc(OCCCCc4cn(Cc5ccccc5)nn4)cc3)oc3ccccc3c2=O)c1
Ratio EC50 (Homo sapiens): 68
fold change (FC) [1]: 5.9
inhibition (INH) [2]: Not Active
IC50 (L929): > 100 µM
